Assay results gathered from unrelated publications.
Cell line: A549
Effect on: cell growth or viability

SMILES	test	conditions	quantity	result
Cc1c(Cl)c(=O)oc2cc(OCCCCSC#N)ccc12	SRB	–	GI50	13000 nM
O=C(NCc1cn(Cc2ccc(Br)cc2)nn1)Nc1ccccc1Br	CCK-8	50 µM, 72 h	viability	91.5%
COc1ccc(NC(=O)NCc2cn(Cc3ccc(C)cc3)nn2)cc1	CCK-8	20 µM, 72 h	viability	70.4%
CCCCC(=O)Nc1ccc(-c2ccc3ncn(CC)c(=O)c3c2)cn1	CCK-8	72 h	IC50	920 nM
CCC(=O)NCc1ccc(-c2cnc(C3CN(C(=O)c4ccc(NC(=O)[C@@H]5CC(C)(C)CN5)s4)C3)s2)c2ccccc12	–	14 days	GI50	460 nM
N[C@@H](CO)C(=O)Nc1ccccc1/N=c1\cc(-c2ccc3c(c2)OCO3)oc2ccccc12	CCK-8	1 µM	inhibition	-0.16%
COc1ccc(NC(=O)Nc2cccc(-c3cn(Cc4cccc(Cl)c4)nn3)c2)cc1	CCK-8	50 µM, 72 h	viability	237%
CCCCCCCCCCCCCCCCCCOc1ccc(CC(=O)OCC[N+]2(C)CCCCC2)cc1	SRB	10 µM	inhibition	11.1%
O=C(Nc1cccc(-c2cn(Cc3ccc(Cl)cc3)nn2)c1)Nc1ccccc1Br	CCK-8	20 µM, 72 h	viability	159%
COc1ccc(NC(=O)Nc2ccc(-c3cn(Cc4ccc(Br)cc4)nn3)cc2)cc1	CCK-8	20 µM, 72 h	viability	102%
O=C(Nc1ccc(Cl)cc1)Nc1cccc(-c2cn(Cc3ccc(Cl)cc3)nn2)c1	CCK-8	50 µM, 72 h	viability	101%
CCCCCCCCCCCCCCCCCCOc1ccc(CC(=O)OCC[N+]2(C)CCCC2)cc1	SRB	10 µM	inhibition	2.78%
NCCC(=O)Nc1ccccc1/N=c1\cc(-c2ccc3nc(N)oc3c2)oc2ccc(F)cc12	CCK-8	1 µM	inhibition	42.4%
O=C(Nc1ccc(Cl)cc1)Nc1cccc(-c2cn(Cc3cccc(Cl)c3)nn2)c1	CCK-8	20 µM, 72 h	viability	115%
NCCC(=O)Nc1ccccc1/N=c1\cc(-c2ccc3c(c2)OCO3)oc2ccccc12	CCK-8	1 µM	inhibition	3.27%
CCCn1cnc2ccc(-c3ccc(N4CCCC4=O)nc3)cc2c1=O	CCK-8	72 h	IC50	> 10000 nM
O=C(Nc1cccc(-c2cn(Cc3ccc(Br)cc3)nn2)c1)Nc1ccccc1Br	CCK-8	50 µM, 72 h	viability	70.9%
CCCCC(=O)Nc1ccc(-c2ccc3ncn(CCC(C)C)c(=O)c3c2)cn1	CCK-8	72 h	IC50	450 nM
CCCCCCCCCCCCCCCCCCOc1ccccc1CC(=O)OCC[N+]1(C)CCCC1	SRB	10 µM	inhibition	77%
NCCCCC(=O)Nc1ccccc1/N=c1\cc(-c2ccc3c(c2)OCO3)oc2ccccc12	CCK-8	1 µM	inhibition	3.56%

SMILES	test	conditions	quantity	result
CCCCC(=O)Nc1ccc(-c2cnc3ncn(CCC)c(=O)c3c2)cn1	CCK-8	72 h	IC50	> 10000 nM
O=C(Nc1ccccc1/N=c1\cc(-c2ccc3c(c2)OCO3)oc2ccccc12)N1CCOCC1	CCK-8	1 µM	inhibition	13.8%
CCCn1cnc2ccc(-c3ccc(NC(=O)c4ccccc4)nc3)cc2c1=O	CCK-8	72 h	IC50	120 nM
O=C(Nc1ccc(Cl)cc1)Nc1nc2cc(-c3ccc4ncn(Cc5ccccc5)c(=O)c4c3)ccc2s1	MTT	72 h	IC50	> 20000 nM
CCCCn1cnc2ccc(-c3ccc(NC(=O)Nc4ccc(OC)cc4)nc3)cc2c1=O	CCK-8	72 h	IC50	> 10000 nM
O=C(Nc1ccccc1/N=c1\cc(-c2ccc3c(c2)OCO3)oc2ccccc12)N1CCNCC1	CCK-8	1 µM	inhibition	-6.54%
COc1ccc(NC(=O)Nc2ccc(-c3cn(Cc4ccc(C)cc4)nn3)cc2)cc1	CCK-8	20 µM, 72 h	viability	67.9%
CCCCCCCCCCCCCCCCCCOCC(COP(=O)([O-])OCC[N+](C)(C)C)OC (stereo not shown)	SRB	10 µM	inhibition	2.5%
NCC(=O)Nc1ccccc1/N=c1\cc(-c2ccc3c(c2)OCO3)oc2c(N)cccc12	CCK-8	1 µM	inhibition	-3.51%
COc1ccc(NC(=O)Nc2cccc(-c3cn(Cc4ccccc4C)nn3)c2)cc1	CCK-8	50 µM, 72 h	viability	212%
NCCC(=O)Nc1ccccc1/N=c1\cc(-c2ccc3oc(N)nc3c2)oc2ccccc12	CCK-8	1 µM	inhibition	14.5%
CCCCCCCCCCCCCCCCCCOc1ccccc1CC(=O)OCCC[N+](C)(C)C	SRB	10 µM	inhibition	45.8%
O=C(Nc1ccc(Cl)cc1)Nc1ccc(-c2cn(Cc3ccc(Br)cc3)nn2)cc1	CCK-8	20 µM, 72 h	viability	69.1%
CCCCC(=O)Nc1ccc(-c2ccc3ncn(CC4CCC4)c(=O)c3c2)cn1	CCK-8	72 h	IC50	320 nM
COc1ccc(NC(=O)NCc2cn(Cc3ccc(Br)cc3)nn2)cc1	CCK-8	20 µM, 72 h	viability	102%
CCCCC(=O)Nc1ccc(-c2ccc3ncn(CCC)c(=O)c3c2)c(F)n1	CCK-8	72 h	IC50	> 10000 nM
O=C(Nc1ccc(Cl)cc1)Nc1cccc(-c2cn(Cc3cccc(Br)c3)nn2)c1	CCK-8	50 µM, 72 h	viability	145%
O=C(NCc1cn(Cc2ccc(Cl)cc2)nn1)Nc1ccc(Cl)cc1	CCK-8	20 µM, 72 h	viability	61.7%
CCNC(=O)Nc1nc2cc(-c3ccc4ncn(Cc5ccccc5)c(=O)c4c3)ccc2s1	MTT	72 h	IC50	11000 nM
Cc1ccccc1Cn1cc(-c2cccc(NC(=O)Nc3ccc(F)cc3)c2)nn1	CCK-8	50 µM, 72 h	viability	175%
